Measurements taken from the array DNA melting data of Ke et al. (doi:10.1101/2024.01.08.574731).

Assays:
[1] = melting temperature; fluorescence melt of hairpins on a sequencing array, two-state fit, raised by 9.35 °C to match UV melts; conditions: sodium 0.088 M
Method in brief: (§1)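 In 50 mM Na-HEPES pH 8.0 containing 25 mM NaCl, hairpins from the library on a sequenced MiSeq flow cell were imaged for Cy3 fluorescence at 2.5 °C steps up to 60 °C, with Cy3 and quencher oligos annealed. After normalisation to pre-quench Cy3 and to control constructs, two-state fits with bootstrapping gave melting temperature and folding enthalpy. Four replicates were combined by inverse-variance weighting, and fitted temperatures were shifted up by 9.35 °C to match UV melts.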

[2] = folding enthalpy; higher = less favourable; fluorescence melt of hairpins on a sequencing array, two-state fit; conditions: sodium 0.088 M
Method in brief: as §1

GCTCGTGGAAACATGAGC ((((.((....)).))))
Tm [1]: 54.5 °C
folding enthalpy [2]: -37.1 kcal/mol

GGAACCGAAAGGTATTCC ((((((....)))..)))
Tm [1]: 33.8 °C
folding enthalpy [2]: -13.3 kcal/mol

GTGCACCGAAAGGTTCAC (((.(((....))).)))
Tm [1]: 50.5 °C
folding enthalpy [2]: -42 kcal/mol

GTTTCCGAAAGGAAAC ((((((....))))))
Tm [1]: 67.8 °C
folding enthalpy [2]: -41.3 kcal/mol

GAAGGACGAAAGTCATTC (((.(((....))).)))
Tm [1]: 52.1 °C
folding enthalpy [2]: -30.8 kcal/mol

GATCCGCGCACGGATC ((((((....))))))
Tm [1]: 59.1 °C
folding enthalpy [2]: -39.2 kcal/mol

GTCGTGCGAAAGCAGAC (((.(((....))))))
Tm [1]: 56.5 °C
folding enthalpy [2]: -21.2 kcal/mol

GGATTGGGAAACTGATCC ((((..(....)..))))
Tm [1]: 34.4 °C
folding enthalpy [2]: -28.1 kcal/mol

GCAGCAGGAAACTACTGC ((((.((....)).))))
Tm [1]: 45.5 °C
folding enthalpy [2]: -30.5 kcal/mol

GATAGTGAAAACTATC ((((((....))))))
Tm [1]: 48.4 °C
folding enthalpy [2]: -30.1 kcal/mol

GGAGTCGAAAGACCCTCC ((((((....)))..)))
Tm [1]: 48 °C
folding enthalpy [2]: -16.7 kcal/mol

GCGTCGGGAAACTGACGC (((((.(....).)))))
Tm [1]: 65.3 °C
folding enthalpy [2]: -49.8 kcal/mol

GAGGCAACGAAAGTTCTC (((..(((....))))))
Tm [1]: 24.4 °C
folding enthalpy [2]: -11.3 kcal/mol

GATCCCTGTGGGATC ((((((...))))))
Tm [1]: 66.7 °C
folding enthalpy [2]: -35 kcal/mol

GAGGGCGAAAGCCGGCTC ((((((....)))..)))
Tm [1]: 51 °C
folding enthalpy [2]: -12.1 kcal/mol

GGACTTGAAAAAGTCC ((((((....))))))
Tm [1]: 58.2 °C
folding enthalpy [2]: -41.9 kcal/mol

GCAAGGCGAAAGCCGGGC ((..(((....)))..))
Tm [1]: 65.5 °C
folding enthalpy [2]: -20.9 kcal/mol

GATCCATGCGTGGATC ((((((....))))))
Tm [1]: 56.8 °C
folding enthalpy [2]: -35.8 kcal/mol

GATCAAGAGGTTGATC ((((((....))))))
Tm [1]: 37.9 °C
folding enthalpy [2]: -24.2 kcal/mol

GGCTGCGAAAGCAGGGCC ((((((....)))..)))
Tm [1]: 53.1 °C
folding enthalpy [2]: -13 kcal/mol

GATCCGAACTCGGATC ((((((....))))))
Tm [1]: 56.4 °C
folding enthalpy [2]: -40.9 kcal/mol

GTACACCGAAAGGTATAC (((.(((....))).)))
Tm [1]: 39.1 °C
folding enthalpy [2]: -22.3 kcal/mol

GTACAGGAAACTGTAC ((((((....))))))
Tm [1]: 52.4 °C
folding enthalpy [2]: -41.6 kcal/mol

GATCGGGTTCCCGATC ((((((....))))))
Tm [1]: 62.8 °C
folding enthalpy [2]: -42.5 kcal/mol

GAGCGTGGAAACGTGCTC ((((..(....)..))))
Tm [1]: 47.6 °C
folding enthalpy [2]: -19.3 kcal/mol

GTCCATGGAAACATGGGC (.(((((....))))).)
Tm [1]: 54 °C
folding enthalpy [2]: -42.9 kcal/mol

GCAGAACCGAAAGGTTGC (((..(((....))))))
Tm [1]: 44.5 °C
folding enthalpy [2]: -17.1 kcal/mol

GCCGTGCGAAAGCCCAGC ((.(.((....)).).))
Tm [1]: 29.4 °C
folding enthalpy [2]: -10.3 kcal/mol

GCGAGACGAAAGTCCGC (((.(((....))))))
Tm [1]: 67.2 °C
folding enthalpy [2]: -29.3 kcal/mol

GGACCCGAAAGGGCGTCC ((((((....)))..)))
Tm [1]: 49.1 °C
folding enthalpy [2]: -16.7 kcal/mol

GCTTTGGGAAACCAAGGC ((.((((....)))).))
Tm [1]: 47.8 °C
folding enthalpy [2]: -29.7 kcal/mol

GGGGTAGCGAAAGCTCCC (((..(((....))))))
Tm [1]: 58.4 °C
folding enthalpy [2]: -23.2 kcal/mol

GTAGTGCGAAAGCAATAC (((.(((....))).)))
Tm [1]: 53.9 °C
folding enthalpy [2]: -28 kcal/mol

GCAGCACGAAAGTGTTGC (((.(((....))).)))
Tm [1]: 60.6 °C
folding enthalpy [2]: -37.2 kcal/mol

GCAACCGAAAGGTATGC ((((((....))).)))
Tm [1]: 50.3 °C
folding enthalpy [2]: -26.4 kcal/mol

AGCCAGAAATGGCT (((((....)))))
Tm [1]: 54.4 °C
folding enthalpy [2]: -19.1 kcal/mol

GCGCTGGGAAACTAGCGC (((((.(....).)))))
Tm [1]: 67.1 °C
folding enthalpy [2]: -32.4 kcal/mol

GGGCAACCGAAAGGTCCC (((..(((....))))))
Tm [1]: 44 °C
folding enthalpy [2]: -16.3 kcal/mol

GCATACGGAAACGTATAC (.(((((....))))).)
Tm [1]: 34.9 °C
folding enthalpy [2]: -16.9 kcal/mol

GTCCACGAAAGTGCGGAC ((((((....)))..)))
Tm [1]: 45 °C
folding enthalpy [2]: -17.4 kcal/mol

GATCTAGAGTAGATC ((((((...))))))
Tm [1]: 34.8 °C
folding enthalpy [2]: -28.1 kcal/mol

GAGCGCGAAAGCGGGCTC ((((((....)))..)))
Tm [1]: 67.9 °C
folding enthalpy [2]: -16.2 kcal/mol

GATCTGGCTGCAGATC ((((((....))))))
Tm [1]: 50 °C
folding enthalpy [2]: -36.3 kcal/mol

GATTGCCGAAAGGCTATC (((.(((....))).)))
Tm [1]: 51.4 °C
folding enthalpy [2]: -19.1 kcal/mol

GTGCGCGGAAACGCGTAC ((.((((....)))).))
Tm [1]: 65.5 °C
folding enthalpy [2]: -20.1 kcal/mol

GATCCAGGGCTGGATC ((((((....))))))
Tm [1]: 52.4 °C
folding enthalpy [2]: -38.3 kcal/mol

GAACCGCGAAAGCGATTC (((.(((....))).)))
Tm [1]: 47.8 °C
folding enthalpy [2]: -24.8 kcal/mol

GTTAGTGGAAACACTAAC (((((((....)))))))
Tm [1]: 54.7 °C
folding enthalpy [2]: -46.1 kcal/mol

GGCTTCGGAAACGGAGTC (.((.((....)).)).)
Tm [1]: 39.9 °C
folding enthalpy [2]: -24.1 kcal/mol

GCGAATATTCGC ((((....))))
Tm [1]: 50.7 °C
folding enthalpy [2]: -33.5 kcal/mol

GCTAAGCGAAAGCATGGC ((.(.((....)).).))
Tm [1]: 39.7 °C
folding enthalpy [2]: -20.1 kcal/mol

GCGGACGAAAGTCACGC ((((((....))).)))
Tm [1]: 64.8 °C
folding enthalpy [2]: -20.9 kcal/mol

GCGCTACGAAAGTACCGC (((.(((....))).)))
Tm [1]: 48.5 °C
folding enthalpy [2]: -36.1 kcal/mol

GCAAAAGGAAACCTTTGC (((((.(....).)))))
Tm [1]: 39.6 °C
folding enthalpy [2]: -30.4 kcal/mol

GCAGTGCGAAAGCTCCGC ((.(.((....)).).))
Tm [1]: 47.9 °C
folding enthalpy [2]: -11.9 kcal/mol

GATCTTCGAGAAGATC ((((((....))))))
Tm [1]: 50.8 °C
folding enthalpy [2]: -42 kcal/mol

GGTGAAGGAAACTTCGTC (..((((....))))..)
Tm [1]: 26.6 °C
folding enthalpy [2]: -12 kcal/mol

GGCACTGGAAACAGTACC ((.((((....)))).))
Tm [1]: 43 °C
folding enthalpy [2]: -33 kcal/mol

GCTGAGCGAAAGCTGAGC (((.(((....))).)))
Tm [1]: 55 °C
folding enthalpy [2]: -40.4 kcal/mol

GATCTCACAAGAGATC ((((((....))))))
Tm [1]: 53.7 °C
folding enthalpy [2]: -38.7 kcal/mol

GTCACCTCGAAAGAGGAC (((..(((....))))))
Tm [1]: 26.9 °C
folding enthalpy [2]: -9.82 kcal/mol

GAAGTTGGAAACAATTTC (((.(((....))).)))
Tm [1]: 35 °C
folding enthalpy [2]: -20.4 kcal/mol

GTTATCTCGAAAGAGAAC (((..(((....))))))
Tm [1]: 29.8 °C
folding enthalpy [2]: -11.8 kcal/mol

GCAAAAGGAAACTCTTGC ((((.((....)).))))
Tm [1]: 27.4 °C
folding enthalpy [2]: -10.8 kcal/mol

GTAGGCGGAAACGCTTAC (((.(((....))).)))
Tm [1]: 48.2 °C
folding enthalpy [2]: -23.1 kcal/mol

GCGGATAGCCGC ((((....))))
Tm [1]: 54.9 °C
folding enthalpy [2]: -26.6 kcal/mol

GGTTCCGGAAACGGAGTC (..((((....))))..)
Tm [1]: 34.1 °C
folding enthalpy [2]: -11.7 kcal/mol

GCGAGACATCGC ((((....))))
Tm [1]: 55.1 °C
folding enthalpy [2]: -8 kcal/mol

GGTCCCGAAAGGGAGACC ((((((....)))..)))
Tm [1]: 51.4 °C
folding enthalpy [2]: -17 kcal/mol

GCGTCTTCACGC ((((....))))
Tm [1]: 51.4 °C
folding enthalpy [2]: -26.9 kcal/mol

GTCTCCCGAAAGGGTGAC (((.(((....))).)))
Tm [1]: 56.5 °C
folding enthalpy [2]: -31.1 kcal/mol

GCCGACCGAAAGGTGGGC (((.(((....))).)))
Tm [1]: 67.4 °C
folding enthalpy [2]: -34.4 kcal/mol

GATCAGTTACCTGATC ((((((....))))))
Tm [1]: 50.9 °C
folding enthalpy [2]: -37 kcal/mol

GTGCAGCGAAAGCTCAC (((.(((....))))))
Tm [1]: 50.8 °C
folding enthalpy [2]: -27 kcal/mol

GTCGGTGGAAACACTGAC (((.(((....))).)))
Tm [1]: 54.4 °C
folding enthalpy [2]: -40.6 kcal/mol

GCCGTCCGAAAGGAAGGC (((.(((....))).)))
Tm [1]: 67 °C
folding enthalpy [2]: -36.4 kcal/mol

GATCCTAATAGGATC ((((((...))))))
Tm [1]: 51.9 °C
folding enthalpy [2]: -27.7 kcal/mol

GCGTGACTACGC ((((....))))
Tm [1]: 59.4 °C
folding enthalpy [2]: -27.2 kcal/mol

GTATCTGGAAACAGACAC ((.((((....)))).))
Tm [1]: 30.7 °C
folding enthalpy [2]: -26.2 kcal/mol

GGCTACCGAAAGGTGGCC (((.(((....))).)))
Tm [1]: 68.8 °C
folding enthalpy [2]: -35.5 kcal/mol

AGGAGGAAACTCCT (((((....)))))
Tm [1]: 45 °C
folding enthalpy [2]: -18.3 kcal/mol

GATCCCATTTGGGATC ((((((....))))))
Tm [1]: 66.1 °C
folding enthalpy [2]: -37 kcal/mol

GGAGGCCCGAAAGGGTCC (((..(((....))))))
Tm [1]: 42.6 °C
folding enthalpy [2]: -12 kcal/mol

GCTGCCGAAAGGCCGAGC ((((((....)))..)))
Tm [1]: 43.6 °C
folding enthalpy [2]: -13.9 kcal/mol

GGCGGGGGAAACCTCGCC ((((.((....)).))))
Tm [1]: 66.1 °C
folding enthalpy [2]: -32.4 kcal/mol

GGCGCGGCGAAAGCCGCC (((..(((....))))))
Tm [1]: 48.6 °C
folding enthalpy [2]: -5.51 kcal/mol

GATCTCTTGTGAGATC ((((((....))))))
Tm [1]: 53.1 °C
folding enthalpy [2]: -48.6 kcal/mol

GATAACGAAAGTTAGATC ((((((....)))..)))
Tm [1]: 35.3 °C
folding enthalpy [2]: -16.8 kcal/mol

GATCAGGTGTCTGATC ((((((....))))))
Tm [1]: 50.9 °C
folding enthalpy [2]: -40.2 kcal/mol

GGGCTACGAAAGTACCC (((.(((....))))))
Tm [1]: 49.6 °C
folding enthalpy [2]: -34.9 kcal/mol

GTCACCCCGAAAGGGGAC (((..(((....))))))
Tm [1]: 41.4 °C
folding enthalpy [2]: -10.1 kcal/mol

GATATTGAAAAATATC ((((((....))))))
Tm [1]: 37 °C
folding enthalpy [2]: -22.6 kcal/mol

GCGGATGTCCGC ((((....))))
Tm [1]: 57.5 °C
folding enthalpy [2]: -22.7 kcal/mol
